Key:
Homo sapiens [1] = species on record: Homo sapiens; experiment: Selectivity ratio of Kd for wild type JAK2 JH1 (unknown origin) expressed in baculovirus infected Sf9 insect cells incubated for 30 mins to Kd for wild type JAK2 JH2 (unknown origin) expressed in baculovirus infected Sf9 insect cells incubated for 30 mins
Outline: (§1)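 Selectivity is the ratio of JH1 Kd to JH2 Kd, both from the same competitive fluorescence polarization assay. JH2 Kd was taken at the 30 min or 20 h incubation. Controls were tracer in buffer (negative) and saturating protein at the common protein concentration (positive).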

Homo sapiens [2] = species on record: Homo sapiens; experiment: Selectivity ratio of Kd for wild type JAK2 JH1 (unknown origin) expressed in baculovirus infected Sf9 insect cells incubated for 30 mins to Kd for wild type JAK2 JH2 (unknown origin) expressed in baculovirus infected Sf9 insect cells incubated for 20 hrs; outline: as §1
[3] = molecular target: T1, Tyrosine-protein kinase JAK2 (Homo sapiens, UniProt O60674); experiment: Binding affinity to wild type JAK2 JH2 (unknown origin) expressed in baculovirus infected Sf9 insect cells incubated for 30 mins by competitive fluorescence polarization assay
T1 sequence (O60674 whole entry, the tested form may be a part): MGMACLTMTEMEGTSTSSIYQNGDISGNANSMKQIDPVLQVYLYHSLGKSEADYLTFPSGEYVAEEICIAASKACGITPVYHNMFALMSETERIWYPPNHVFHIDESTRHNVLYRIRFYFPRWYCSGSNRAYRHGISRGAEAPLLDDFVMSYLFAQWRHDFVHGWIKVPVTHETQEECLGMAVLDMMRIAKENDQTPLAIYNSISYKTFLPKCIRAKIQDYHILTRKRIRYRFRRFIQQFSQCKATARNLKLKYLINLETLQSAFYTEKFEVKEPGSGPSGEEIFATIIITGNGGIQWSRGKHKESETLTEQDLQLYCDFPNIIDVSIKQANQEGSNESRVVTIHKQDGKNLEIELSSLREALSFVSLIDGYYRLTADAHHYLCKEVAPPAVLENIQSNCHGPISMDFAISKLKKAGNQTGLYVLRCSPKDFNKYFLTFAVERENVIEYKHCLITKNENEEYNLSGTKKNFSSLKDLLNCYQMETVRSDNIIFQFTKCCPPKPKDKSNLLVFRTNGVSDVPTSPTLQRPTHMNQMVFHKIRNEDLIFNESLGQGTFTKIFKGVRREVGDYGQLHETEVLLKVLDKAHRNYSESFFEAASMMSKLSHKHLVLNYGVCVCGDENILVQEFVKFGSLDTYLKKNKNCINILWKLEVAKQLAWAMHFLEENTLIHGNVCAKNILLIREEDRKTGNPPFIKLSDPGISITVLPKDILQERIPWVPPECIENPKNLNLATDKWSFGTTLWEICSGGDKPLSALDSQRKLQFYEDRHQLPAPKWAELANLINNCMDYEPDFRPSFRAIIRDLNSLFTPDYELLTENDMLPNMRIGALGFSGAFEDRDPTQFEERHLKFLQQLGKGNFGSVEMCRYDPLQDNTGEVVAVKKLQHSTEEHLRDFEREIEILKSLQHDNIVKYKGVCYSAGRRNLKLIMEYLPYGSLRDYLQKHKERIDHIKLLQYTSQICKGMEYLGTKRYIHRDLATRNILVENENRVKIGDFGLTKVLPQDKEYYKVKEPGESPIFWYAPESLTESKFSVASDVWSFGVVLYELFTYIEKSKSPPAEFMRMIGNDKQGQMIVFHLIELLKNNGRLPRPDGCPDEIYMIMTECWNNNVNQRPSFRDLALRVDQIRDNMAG
Outline: (§2)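 JAK2 JH2 domain Kd from a competitive fluorescence polarization tracer-displacement assay, with readings after 30 min and after 20 h incubation. The negative control was tracer in buffer. The positive control used enough protein to bind all tracer, at the same protein concentration used across the assays.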

[4] = molecular target: T1, Tyrosine-protein kinase JAK2; experiment: Binding affinity to wild type JAK2 JH2 (unknown origin) expressed in baculovirus infected Sf9 insect cells incubated for 20 hrs by competitive fluorescence polarization assay; outline: as §2
[5] = molecular target: T1, Tyrosine-protein kinase JAK2; experiment: Binding affinity to wild type JAK2 JH1 (unknown origin) expressed in baculovirus infected Sf9 insect cells incubated for 30 mins by competitive fluorescence polarization assay
Homo sapiens [6] = species on record: Homo sapiens; experiment: Selectivity ratio of Kd for wild type JAK2 JH2 (unknown origin) expressed in baculovirus infected Sf9 insect cells incubated for 30 mins to Kd for wild type JAK2 JH2 (unknown origin) expressed in baculovirus infected Sf9 insect cells incubated for 20 hrs

SMILES | Selectivity ratio (Homo sapiens [1]) | Selectivity ratio (Homo sapiens [2]) | Kd [3] [nM] | Kd [4] [nM] | Kd [5] [nM] | Selectivity ratio (Homo sapiens [6])
C=CC(=O)NCCc1cc(F)c(C(=O)n2nc(Nc3ccc(C(=O)NC)cc3)nc2N)c(F)c1 | 3.4 | 11.1 | 242 | 75 | 830 | 3.2
C=CC(=O)NCCOc1ccc(F)c(C(=O)n2nc(Nc3ccc(C(=O)NC)cc3)nc2N)c1F | 7.1 | 28.4 | 617 | 154 | 4370 | 4
CNC(=O)c1ccc(Nc2nc(N)n(C(=O)c3c(F)cccc3F)n2)cc1 |  |  | 171 | 263 |  | 0.65
C=CC(=O)NCCc1ccc(F)c(C(=O)n2nc(Nc3ccc(C(=O)NC)cc3)nc2N)c1F | 2.3 | 11.6 | 556 | 110 | 1280 | 5.1
C/C=C/C(=O)NCCc1ccc(F)c(C(=O)n2nc(Nc3ccc(C(=O)NC)cc3)nc2N)c1F |  |  | 578 | 565 |  | 1
C=CC(=O)NCc1ccc(F)c(C(=O)n2nc(Nc3ccc(C(=O)NC)cc3)nc2N)c1F |  |  | 1250 | 800 |  | 1.6

Reference: ChEMBL document CHEMBL5126677, “Covalent Modification of the JH2 Domain of Janus Kinase 2” (ACS Med Chem Lett, 2022)
